Data set [1] in a line: Ratio of the concentration of liver to that of IC50 replication was determined. In kind it is ADME.
For another data set, the target named is Chymotrypsinogen A (Bos taurus, UniProt P00766). Briefly: Inhibitory activity against Chymotrypsin. The essentials: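 One of a panel of 10 human serine and cysteine proteases (elastase, chymotrypsin, trypsin, kallikrein, plasmin, thrombin, Factor Xa, cathepsins B, G and L).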
Data set [2] in a line: Inhibitory activity against plasmin at 100 uM concentration; Not significant.
Data set [3] has as its target Serine protease 1 (Homo sapiens) (UniProt P07477). Description: Inhibitory activity against trypsin at 100 uM concentration; Not significant.
For data set [4], the system named is Rattus norvegicus. Description: In vivo area under curve in rat plasma exposure after oral administration 50 mg/kg. In kind it is ADME, organism-based. Further details: dose 50 mg/kg, route oral. The method, boiled down:
(§1)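 Male Sprague–Dawley rats given a single oral dose of 50 mg/kg as a suspension in a wet granulation vehicle (povidone/lactose/polysorbate). Blood was collected by orbital sinus and terminal cardiac puncture at selected times up to 8 h. Livers were perfused intracardially with saline before sampling. Plasma and liver drug concentrations were measured by LC/MS/MS.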

Data set [5] deals with Rattus norvegicus. Description: In vivo concentration in rat liver exposure 0-8 hour after oral administration 50 mg/kg. Further details: dose 50 mg/kg, route oral. In kind it is ADME, organism-based. The method, boiled down: as §1
The nature of data set [6]: Ratio of cytotoxicity (CC50) to that of replicon (IC50) was determined. The essentials: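 Selectivity index: the IC50 from the XTT cytotoxicity assay in Huh-7 cells divided by the IC50 from a modified HCV subgenomic replicon assay.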
(In general: In antiviral work, replicon cells carry a viral genome segment that copies itself.)

For a further data set, the system named is Huh-7 (Homo sapiens). Briefly: Cytotoxic activity in liver Huh-7 cells.
In data set [7] the target is Kallikrein-1 (Homo sapiens) (UniProt P06870). Briefly: Inhibitory activity against kallikrein at 100 uM concentration; Not significant.
Kallikrein-1 (Homo sapiens), sequence (P06870 25-262 limits assumed): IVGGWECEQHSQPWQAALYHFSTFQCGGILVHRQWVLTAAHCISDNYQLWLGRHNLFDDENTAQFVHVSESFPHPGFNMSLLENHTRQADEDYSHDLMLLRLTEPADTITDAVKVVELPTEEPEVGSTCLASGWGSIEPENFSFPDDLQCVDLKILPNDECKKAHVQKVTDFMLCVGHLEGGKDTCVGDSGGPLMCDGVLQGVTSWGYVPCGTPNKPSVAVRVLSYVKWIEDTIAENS
The nature of data set [8]: In vivo concentration in rat liver exposure 8 hour after oral administration 50 mg/kg. The conditions noted are these: read-out: C. Further details: dose 50 mg/kg, route oral. In kind it is ADME, organism-based. The essentials:
as §1

Data set [9] in a line: In vivo concentration in rat plasma exposure at 8 hour after oral administration 50 mg/kg. The class given is ADME, organism-based. Set-up: dose 50 mg/kg, route oral. The following applies: read-out: C. The essentials: as §1
For data set [10], the target named is Prothrombin (Homo sapiens) (UniProt P00734). Description: Inhibitory activity against thrombin at 100 uM concentration; Not significant.
The subject of data set [11] is Rattus norvegicus. Description: In vivo concentration in rat liver exposure 8 hour after oral administration 50 mg/kg; Below detection limit. The class given is ADME, organism-based. Further details: dose 50 mg/kg, route oral. The method, boiled down:
as §1

Calls of active or inactive are those of the source. The rule behind the calls is not given here.

Serine protease 1 (Homo sapiens), sequence (P07477 whole entry): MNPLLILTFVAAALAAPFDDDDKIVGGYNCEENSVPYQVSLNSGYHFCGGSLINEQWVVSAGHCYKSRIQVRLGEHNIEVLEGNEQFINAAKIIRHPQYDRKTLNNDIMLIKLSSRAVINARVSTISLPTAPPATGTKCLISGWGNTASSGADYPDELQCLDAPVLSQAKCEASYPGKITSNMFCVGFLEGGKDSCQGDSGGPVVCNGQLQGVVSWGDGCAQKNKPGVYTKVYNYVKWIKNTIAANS

Usually IC50 stands for the concentration that gives 50% inhibition. Read a low IC50 as higher potency. What is called AUC is the area under the concentration-time curve, a measure of exposure. Low values mean low exposure, high ones high exposure. As a reminder, the CC50 is the concentration at which the toxic effect on the cells reaches its halfway point. For the compound `CCC[C@H](NC(=O)[C@@H]1[C@H]2CCC[C@H]2CN1C(=O)[C@@H](NC(=O)[C@@H](NC(=O)c1cnccn1)C(C)C)C(C)(C)C)C(=O)C(=O)NC(C)CC` (stereo partly drawn), the values for the Ratio in data set [1] and in data set [6] were 4 and above 29, respectively. The compound further came in with a 50% inhibitory concentration (IC50) at Chymotrypsinogen A above 100 µM. In addition, the inhibition entry in [2], in data set [3], in data set [7] and in [10] was “inactive” each time. In addition, the area under the curve (AUC) with Rattus norvegicus [4] was 22.3 µg·h/mL. Further, the Caverage in the data set on Rattus norvegicus [5] stood at 14 µM. Moreover, the CC50 with Huh-7 (Homo sapiens) is above 100 µM. Further, the concentration at 8 h in [8] worked out at 8.68 µM; in data set [9], 0.92 µg/mL.
`CCC(C)NC(=O)C(=O)[C@H](CC(F)F)NC(=O)[C@@H]1[C@H]2CCC[C@H]2CN1C(=O)[C@@H](NC(=O)[C@@H](NC(=O)c1cnccn1)C(C)C)C(C)(C)C` (stereo partly drawn): the Ratio in [6] is above 38. The CC50 with Huh-7 (Homo sapiens) was above 100 µM.
Consider `CCCC(NC(=O)[C@@H]1[C@H]2CCC[C@H]2CN1C(=O)[C@@H](NC(=O)[C@@H](NC(=O)c1cnccn1)C(C)C)C(C)C)C(=O)C(=O)NC1CC1` (stereo partly drawn), for which the inhibition result in data set [3], in data set [7] and in [10] was “inactive” throughout. This compound also came in with an AUC with Rattus norvegicus [4] of 2.86 µg·h/mL. The compound further yielded a Caverage in the data set on Rattus norvegicus [5] of 6.29 µM.
With `CC(C)[C@H](NC(=O)c1cnccn1)C(=O)N[C@H](C(=O)N1C[C@@H]2CCC[C@@H]2[C@H]1C(=O)N[C@@H](CC(F)F)C(=O)C(=O)N[C@@H](C)c1ccccc1)C(C)(C)C`, the Ratio in data set [6] is above 159. Moreover, the CC50 with Huh-7 (Homo sapiens) was above 100 µM.
For `CCC[C@H](NC(=O)[C@@H]1[C@H]2CCC[C@H]2CN1C(=O)[C@@H](NC(=O)[C@@H](NC(=O)c1cnccn1)C(C)C)C(C)(C)C)C(=O)C(=O)N[C@@H](C)c1ccccc1`, the inhibition result in data set [3], in data set [7] and in data set [10] was “inactive” in each case.
`CC(C)[C@H](NC(=O)c1cnccn1)C(=O)N[C@H](C(=O)N1C[C@@H]2CCC[C@@H]2[C@H]1C(=O)NC(CC(F)F)C(=O)C(=O)NC1CC1)C(C)C` (stereo partly drawn): the Ratio entry in data set [1] is “<= 0.23”; in [6], above 26. Moreover, the AUC with Rattus norvegicus [4] came to 0.145 µg·h/mL. Also, in the data set on Rattus norvegicus [5], the Caverage entry is given as “</- 0.88 uM”. In the data set with Huh-7 (Homo sapiens), this compound had a CC50 above 100 µM. In addition, the concentration at 8 h in data set [9] worked out at 0.02 µg/mL. The C result with Rattus norvegicus [11] is reported as “Below detection limit”.
As for `CC(C)[C@H](NC(=O)c1cnccn1)C(=O)N[C@H](C(=O)N1C[C@@H]2CCC[C@@H]2[C@H]1C(=O)N[C@@H](CC(F)F)C(=O)C(=O)N[C@@H](C)c1ccccc1)C(C)C`, the Ratio in data set [6] was above 110. Also, the 50% cytotoxic concentration (CC50) in the data set with Huh-7 (Homo sapiens) is above 100 µM.
`CCC[C@H](NC(=O)[C@@H]1[C@H]2CCC[C@H]2CN1C(=O)[C@@H](NC(=O)[C@@H](NC(=O)c1cnccn1)C(C)C)C(C)(C)C)C(=O)C(=O)NC1CC1`: the half-inhibitory concentration (IC50) at Chymotrypsinogen A is above 100 µM. The inhibition result in data set [3], in data set [7] and in data set [10] was “inactive” in each case. This compound also had an area under the curve (AUC) in the data set on Rattus norvegicus [4] of 25.8 µg·h/mL. Also, the Caverage with Rattus norvegicus [5] is 16 µM. The concentration at 8 h in [8] was found to be 3.67 µM; in [9] it was 0.52 µg/mL.
For `CC(C)[C@H](NC(=O)c1cnccn1)C(=O)N[C@H](C(=O)N1C[C@@H]2CCC[C@@H]2[C@H]1C(=O)N[C@@H](CC(F)F)C(=O)C(=O)NC1CC1)C(C)(C)C`, the inhibition entry in [3], in data set [7] and in data set [10] was “inactive” each time. In the data set on Rattus norvegicus [4], this compound yielded an exposure (AUC) of 1.88 µg·h/mL. For the same compound, the Caverage in the data set on Rattus norvegicus [5] came out at 3.64 µM. For the same compound, the concentration at 8 h in data set [8] came out at 0.67 µM; in [9], 0.04 µg/mL.

Values taken from ChEMBL document CHEMBL1149206, “P1 and P3 optimization of novel bicycloproline P2 bearing tetrapeptidyl alpha-ketoamide based HCV protease inhibitors” (Bioorg Med Chem Lett, 2004).
